Measurements taken from ChEMBL document CHEMBL4390648, “Chemical synthesis, crystal structure, versatile evaluation of their biological activities and molecular simulations of novel pyrithiobac derivatives” (Eur J Med Chem, 2019).
Values after ≈ are worked out from the molar mass of the structure shown. Active and inactive are the calls of the source. No cut-off for these calls is given here.

Assays:
Phytophthora capsici = assay: Antifungal activity against Phytophthora capsici assessed as reduction in growth at 50 mg/l by mycelium growth rate method relative to control; assay type: functional
Method in brief: (§1)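 Mycelium growth rate method against S. sclerotiorum, P. capsici, P. piricola, R. cerealis, W. anthracnose and R. bakanae. Each compound tested at 50 mg/L, with chlorothalonil and PTB as controls. Relative inhibitory ratio (%) calculated from mycelial growth.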

Fusarium fujikuroi = assay: Antifungal activity against Gibberella fujikuroi assessed as reduction in growth at 50 mg/l by mycelium growth rate method relative to control; assay type: functional; method in brief: as §1
Colletotrichum = assay: Antifungal activity against Colletotrichum (W. anthracnose) assessed as reduction in growth at 50 mg/l by mycelium growth rate method relative to control; assay type: functional; method in brief: as §1
Tobacco mosaic virus [1] = assay: Antiviral activity against Tobacco mosaic virus inoculated in Nicotiana tabacum leaves assessed as passivation by measuring local lesion numbers at 500 mg/l pre-incubated with virus for 30 mins followed by inoculation and measured up to 4 days; assay type: functional
Method in brief: (§2)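 Passivation assay: TMV mixed with an equal volume of compound solution for 30 min, then rubbed onto the left half of N. tabacum L. leaves. The right half received virus mixed with solvent as control. Local lesions counted 3–4 days after inoculation. Compounds tested at 500 or 100 mg/L.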

Tobacco mosaic virus [2] = assay: Antiviral activity against Tobacco mosaic virus inoculated in Nicotiana tabacum leaves assessed as passivation by measuring local lesion numbers at 100 mg/l pre-incubated with virus for 30 mins followed by inoculation and measured up to 4 days; assay type: functional; method in brief: as §2
Candida albicans [3] = assay: Inhibition of Candida albicans AHAS catalytic subunit at 100 uM using pyruvate as substrate measured after 30 mins by colorimetric method relative to control
Method in brief: (§3)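 Colorimetric assay in 50 mM potassium phosphate pH 7.0 with 50 mM pyruvate, 1 mM thiamine diphosphate, 10 mM MgCl2 and 10 μM FAD. Incubated 30 min at 37 °C for plant AHAS and 30 °C for fungal AHAS. Acetolactate formed was then quantified.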

[4] = system: Brassica rapa subsp. oleifera; assay: Herbicidal activity against Brassica campestris L assessed as inhibition of rape root growth at 10 mg/l root growth incubated for 48 hrs relative to control; assay type: functional
Method in brief: (§4)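 Rape seeds soaked in distilled water for 4 h, then placed on filter paper wetted with inhibitor solution, 15 seeds per 6-cm dish. Germinated in the dark at 28 °C for 48 h. Mean length of 10 roots per plate measured.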

[5] = system: Brassica rapa subsp. oleifera; assay: Herbicidal activity against Brassica campestris L assessed as inhibition of rape root growth at 100 mg/l root growth incubated for 48 hrs relative to control; assay type: functional; method in brief: as §4
Ceratobasidium cereale [6] = assay: Antifungal activity against Rhizoctonia cerealis assessed as reduction in growth mycelium growth rate method relative to control; assay type: functional, organism-based
Method in brief: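 EC50 against R. cerealis derived from mycelium growth-rate inhibition over a concentration series, using a probit fit: Probit = m(log10[I] − log10[EC50]) + 5.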

Sclerotinia sclerotiorum = assay: Antifungal activity against Sclerotinia sclerotiorum assessed as reduction in growth at 50 mg/l by mycelium growth rate method relative to control; assay type: functional; method in brief: as §1
Candida albicans [7] = assay: Antifungal activity against Candida albicans isolate g5 grown in RPMI 1640 medium incubated for 24 hrs by microdilution method; assay type: functional; conditions: isolate g5, 24 h
Method in brief: (§5)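 C. albicans standard strain SC5314 and clinical isolates g5 and 17# tested by broth microdilution in YNB or RPMI 1640 medium. Plates incubated at 35 °C for up to 72 h, with visual readings taken at 24 h. MIC taken as the lowest concentration preventing visible growth.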

Arabidopsis thaliana [8] = assay: Inhibition of Arabidopsis thaliana AHAS catalytic subunit using pyruvate as substrate at 10 uM measured after 30 mins by colorimetric method relative to control; method in brief: as §3
Arabidopsis thaliana [9] = assay: Inhibition of Arabidopsis thaliana AHAS catalytic subunit using pyruvate as substrate at 100 uM measured after 30 mins by colorimetric method relative to control; method in brief: as §3
Candida albicans [10] = assay: Inhibition of Candida albicans AHAS catalytic subunit at 10 uM using pyruvate as substrate measured after 30 mins by colorimetric method relative to control; method in brief: as §3
Candida albicans [11] = assay: Antifungal activity against Candida albicans SC5314 grown in RPMI 1640 medium incubated for 24 hrs by microdilution method; assay type: functional; conditions: SC5314, 24 h; method in brief: as §5
Candida albicans [12] = assay: Antifungal activity against Candida albicans SC5314 grown in YNB medium incubated for 24 hrs by microdilution method; assay type: functional; conditions: SC5314, 24 h; method in brief: as §5
[13] = system: Botryosphaeria berengeriana; assay: Antifungal activity against Physalospora pyricola assessed as reduction in growth at 50 mg/l by mycelium growth rate method relative to control; assay type: functional; method in brief: as §1
Candida albicans [14] = assay: Antifungal activity against Candida albicans isolate 17 grown in RPMI 1640 medium incubated for 24 hrs by microdilution method; assay type: functional; conditions: isolate 17, 24 h; method in brief: as §5
Ceratobasidium cereale [15] = assay: Antifungal activity against Rhizoctonia cerealis assessed as reduction in growth at 50 mg/l by mycelium growth rate method relative to control; assay type: functional; method in brief: as §1
[16] = system: Severe acute respiratory syndrome-related coronavirus; assay: Inhibition of SARS coronavirus M protease using AVLQSGFRKK as substrate at 20 uM by FRET assay relative to control
Method in brief: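 Purified SARS-CoV Mpro assayed by FRET. Protein, compound and substrate were preheated at 37 °C and oscillated. Fluorescence (ex 320/em 405 nm) was read every 5 s for 200 reads.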

Candida albicans [17] = assay: Antifungal activity against Candida albicans isolate g5 grown in YNB medium incubated for 24 hrs by microdilution method; assay type: functional; conditions: isolate g5, 24 h; method in brief: as §5
Mythimna separata = assay: Insecticidal activity against Mythimna separata assessed as larval mortality at 600 mg/l by leaf-dip method; assay type: functional
Candida albicans [18] = assay: Antifungal activity against Candida albicans isolate 17 grown in YNB medium incubated for 24 hrs by microdilution method; assay type: functional; conditions: isolate 17, 24 h; method in brief: as §5

SMILES | inhibition at 50 µg/mL (Phytophthora capsici) [%] | inhibition at 50 µg/mL (Fusarium fujikuroi) [%] | inhibition at 50 µg/mL (Colletotrichum) [%] | inhibition at 500 µg/mL (Tobacco mosaic virus [1]) [%] | inhibition (Tobacco mosaic virus [2]) | inhibition (Candida albicans [3]) [%] | inhibition (INH) [4] [%] | inhibition (INH) [5] [%] | inhibition at 50 µg/mL (Sclerotinia sclerotiorum) [%] | MIC (Candida albicans [7]) [µg/mL] | inhibition (Arabidopsis thaliana [8]) [%] | inhibition (Arabidopsis thaliana [9]) [%] | inhibition (Candida albicans [10]) [%] | MIC (Candida albicans [11]) [µg/mL] | MIC (Candida albicans [12]) [µg/mL] | inhibition at 50 µg/mL [13] [%] | MIC (Candida albicans [14]) [µg/mL] | inhibition at 50 µg/mL (Ceratobasidium cereale [15]) [%] | inhibition [16] [%] | MIC (Candida albicans [17]) [µg/mL] | other results
COc1nc(OC)nc(Sc2ccc(C#N)cc2Br)n1 | 8.3 | 51.5 | 19 | 0 | inactive | 68.6 | 0 | 25 | 13.9 | > 100 | 53.1 | 98.3 | 32.1 | > 100 | > 100 | 56.3 | > 100 | 94 | 39.3 | > 100 | EC50 (Ceratobasidium cereale [6]): 12.4 µg/mL (≈ 35.1 µM); mortality at 600 µg/mL (Mythimna separata): 30%; MIC (Candida albicans [18]): > 100 µg/mL
COc1nc(OC)nc(Sc2ccc(C(=O)O)cc2F)n1 | 16.7 | 6.1 | 19 | 0 | inactive | 94.9 | 0 | 27.6 | 61.1 | > 100 | 13.8 | 18.7 | 52.3 | > 100 | > 100 | 53.1 | > 100 | 57.1 | 89.5 | > 100 | mortality at 600 µg/mL (Mythimna separata): 30%; MIC (Candida albicans [18]): 3.12 µg/mL (≈ 10 µM)
COc1nc(OC)nc(Sc2cccc(Br)c2C#N)n1 | 25 | 21.2 | 47.6 | 0 | inactive | 71.1 | 0 | 14.3 | 13.9 | > 100 | 40.3 | 74.7 | 34.8 | > 100 | 12.5 (≈ 35.4 µM) | 73.4 | > 100 | 31 | 96.3 | 12.5 (≈ 35.4 µM) | mortality at 600 µg/mL (Mythimna separata): 75%; MIC (Candida albicans [18]): 6.25 µg/mL (≈ 17.7 µM)
COc1nc(OC)nc(Oc2cccc(I)c2)n1 | 33.3 | 6.1 | 23.8 | 17.1 | inactive | 29.4 | 80.2 | 88.1 | 66.7 | > 100 | 8.9 | 84.7 | 0 | > 100 | > 100 | 59.4 | > 100 | 90.5 | 0 | > 100 | EC50 (Ceratobasidium cereale [6]): 10.9 µg/mL (≈ 30.4 µM); MIC (Candida albicans [18]): > 100 µg/mL
N#Cc1c(Cl)c(Cl)c(Cl)c(C#N)c1Cl [CHLOROTHALONIL] | 80.8 | 75.4 | 78.6 | – | – | – | – | – | 87.6 | – | – | – | – | – | – | 92.5 | – | 96.8 | – | – | EC50 (Ceratobasidium cereale [6]): 5.3 µg/mL (≈ 19.9 µM)
COc1nc(OC)nc(Sc2ccc(C#N)cc2F)n1 | 16.7 | 27.3 | 23.8 | 0 | inactive | 85.4 | 41.8 | 54.2 | 13.9 | 100 (≈ 342 µM) | 42.9 | 63.3 | 55.7 | 100 (≈ 342 µM) | 6.25 (≈ 21.4 µM) | 54.7 | 100 (≈ 342 µM) | 58.3 | 49.7 | 12.5 (≈ 42.8 µM) | mortality at 600 µg/mL (Mythimna separata): 0%; MIC (Candida albicans [18]): 6.25 µg/mL (≈ 21.4 µM)
COc1nc(OC)nc(Sc2ccc(Cl)cc2C#N)n1 | 16.7 | 33.3 | 23.8 | 0 | inactive | 79.9 | 0 | 16.6 | 27.8 | > 100 | 44.9 | 71.3 | 52.1 | > 100 | > 100 | 71.9 | > 100 | 45.2 | 85.1 | > 100 | mortality at 600 µg/mL (Mythimna separata): 0%; MIC (Candida albicans [18]): > 100 µg/mL
